Active and inactive are the calls of the source. The rule behind the calls is not given here.
What was measured:
[1] = biological target: T1, Muscarinic acetylcholine receptor M4 (Homo sapiens, UniProt P08173); assay: Positive allosteric modulation of human M4 receptor expressed in CHO-K1 cells coexpressing Gqi5 assessed as potentiation of acetylcholine-mediated calcium mobilization incubated for 144 secs prior to acetylcholine addition by Fluo-4-AM staining; format: functional, cell-based
T1 sequence (P08173 whole entry): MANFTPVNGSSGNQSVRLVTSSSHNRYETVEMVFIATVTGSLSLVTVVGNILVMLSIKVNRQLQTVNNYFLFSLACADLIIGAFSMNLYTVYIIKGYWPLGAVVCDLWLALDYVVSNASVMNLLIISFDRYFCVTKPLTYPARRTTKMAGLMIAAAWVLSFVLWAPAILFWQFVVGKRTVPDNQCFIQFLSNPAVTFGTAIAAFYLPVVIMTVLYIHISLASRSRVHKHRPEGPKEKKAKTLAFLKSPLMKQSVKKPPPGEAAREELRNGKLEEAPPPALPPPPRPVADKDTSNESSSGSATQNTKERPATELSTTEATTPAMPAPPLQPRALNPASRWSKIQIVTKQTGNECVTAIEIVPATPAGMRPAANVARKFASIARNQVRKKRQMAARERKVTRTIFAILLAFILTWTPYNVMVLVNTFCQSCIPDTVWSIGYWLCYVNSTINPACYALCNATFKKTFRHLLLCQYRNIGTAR
Procedure, shortened: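 hM4 stably cotransfected with chimeric Gqi5 in CHO-K1 cells. Cells plated overnight at 37 °C, loaded with Fluo-4 AM for 45 min at 37 °C in HBSS/20 mM HEPES/2.5 mM probenecid. Compound pretreated 144 s (0.3% DMSO final), then EC20 ACh, then EC80 ACh 86 s later; kinetic fluorescence at 37 °C.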

[2] = Plasma clearance in rat at 1mg/kg, iv; format: ADME, organism-based
[3] = Intrinsic clearance in rat liver microsomes; format: ADME, Microsome; conditions: read-out: CLH
Procedure, shortened: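 Intrinsic clearance was measured in human and rat hepatic microsomes to assess oxidative metabolism, with predicted hepatic clearance given in mL/min/kg.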

[4] = biological target: T2, Muscarinic acetylcholine receptor M4 (Homo sapiens) (UniProt P08173); assay: Positive allosteric modulation of human M4 receptor expressed in CHO-K1 cells coexpressing Gqi5 assessed as potentiation of acetylcholine-mediated calcium mobilization incubated for 144 secs prior to acetylcholine addition by Fluo-4-AM staining relative to acetylcholine; format: functional, cell-based
T2 sequence (whole entry): T1 sequence (P08173 whole entry)
Procedure, shortened: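 hM4-Gqi5 CHO-K1 cells, plated overnight, loaded with Fluo-4 AM (45 min, 37 °C). Compound (0.3% DMSO final) preincubated 144 s, then ACh EC20 added, and EC80 added 86 s later; 1 mM ACh wells for normalization. Calcium read at 37 °C, normalized to baseline and then to maximal ACh response. EC50 from four-parameter logistic fit; three independent determinations in triplicate.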

Plasma [5] = assay: Fraction unbound in human plasma; format: ADME, cell-free
Procedure, shortened: (§1)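 Plasma protein binding was measured by equilibrium dialysis in human and rat plasma and reported as % unbound.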

[6] = AUC in rat at 1 mg/kg, iv; format: ADME, organism-based; parameters: dose 1 mg/kg, route intravenous; conditions: plasma
[7] = biological target: Muscarinic acetylcholine receptor M3 (Homo sapiens) (UniProt P20309); assay: Activity at human M3 receptor expressed in CHO cells coexpressing Gqi5 assessed as effect on acetylcholine induced calcium mobilization up to 30 uM incubated for 144 secs prior to acetylcholine addition by Fluo-4-AM staining; format: functional, cell-based
Sequence of Muscarinic acetylcholine receptor M3 (Homo sapiens) (P20309 whole entry, looked up): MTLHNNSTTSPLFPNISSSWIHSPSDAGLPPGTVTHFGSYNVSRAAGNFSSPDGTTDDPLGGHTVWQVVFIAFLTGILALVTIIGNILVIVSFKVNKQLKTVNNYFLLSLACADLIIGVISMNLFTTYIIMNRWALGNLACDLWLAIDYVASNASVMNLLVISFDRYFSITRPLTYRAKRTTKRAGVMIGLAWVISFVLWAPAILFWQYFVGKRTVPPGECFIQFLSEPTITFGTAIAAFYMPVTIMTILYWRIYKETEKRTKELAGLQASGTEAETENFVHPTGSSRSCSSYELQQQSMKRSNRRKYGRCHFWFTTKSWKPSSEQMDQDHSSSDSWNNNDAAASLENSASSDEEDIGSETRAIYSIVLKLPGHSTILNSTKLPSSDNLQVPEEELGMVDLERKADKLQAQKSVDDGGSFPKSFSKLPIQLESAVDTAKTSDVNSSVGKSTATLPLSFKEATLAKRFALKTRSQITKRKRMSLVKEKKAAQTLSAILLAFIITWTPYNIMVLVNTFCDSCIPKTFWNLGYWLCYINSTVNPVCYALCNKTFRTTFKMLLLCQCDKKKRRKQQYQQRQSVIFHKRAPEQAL

[8] = Mean residence time in rat at 1 mg/kg, iv; format: ADME, organism-based; parameters: dose 1 mg/kg, route intravenous; conditions: in vivo
[9] = Drug uptake in rat brain assessed per gram of tissue at 10 mg/kg, po administered as single dose measured at 1 hr; format: ADME, organism-based; parameters: dose 10 mg/kg, route oral; conditions: read-out: Drug uptake
Procedure, shortened: (§2)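 Rats got a single 10 mg/kg oral dose. At a single 1 h time point, brain (ng/g tissue), plasma and hepatic portal vein concentrations were measured, giving brain:plasma and portal vein:plasma ratios. The portal vein:plasma ratio was taken as an indicator of the extent of oxidative metabolism.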

[10] = Plasma concentration in rat at 10 mg/kg, po administered as single dose measured at 1 hr; format: ADME, organism-based; parameters: dose 10 mg/kg, route oral
Procedure, shortened: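 Rats received a single 10 mg/kg oral dose. At 1 h, drug was measured in brain (ng/g), plasma and hepatic portal vein, and brain:plasma and HPV:plasma ratios were calculated.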

[11] = biological target: T3, Muscarinic acetylcholine receptor M1 (Homo sapiens) (UniProt P11229); assay: Activity at human M1 receptor expressed in CHO-K1 cells coexpressing Gqi5 assessed as effect on acetylcholine induced calcium mobilization up to 30 uM incubated for 144 secs prior to acetylcholine addition by Fluo-4-AM staining; format: functional, cell-based
T3 sequence (whole entry): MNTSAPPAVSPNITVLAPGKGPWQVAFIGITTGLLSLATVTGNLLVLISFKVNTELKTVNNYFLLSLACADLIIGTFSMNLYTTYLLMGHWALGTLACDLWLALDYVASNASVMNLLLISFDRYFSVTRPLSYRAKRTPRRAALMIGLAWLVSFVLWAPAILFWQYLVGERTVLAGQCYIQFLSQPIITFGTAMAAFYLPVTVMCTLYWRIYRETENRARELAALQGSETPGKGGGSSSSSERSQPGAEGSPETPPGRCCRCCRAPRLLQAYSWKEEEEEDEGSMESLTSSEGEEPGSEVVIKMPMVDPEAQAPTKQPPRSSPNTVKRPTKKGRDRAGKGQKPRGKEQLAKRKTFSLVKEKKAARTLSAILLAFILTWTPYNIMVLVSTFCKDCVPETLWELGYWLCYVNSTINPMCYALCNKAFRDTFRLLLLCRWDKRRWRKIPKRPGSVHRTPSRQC

[12] = biological target: T4, Muscarinic acetylcholine receptor M5 (Homo sapiens) (UniProt P08912); assay: Activity at human M5 receptor expressed in CHO cells coexpressing Gqi5 assessed as effect on acetylcholine induced calcium mobilization up to 30 uM incubated for 144 secs prior to acetylcholine addition by Fluo-4-AM staining; format: functional, cell-based
T4 sequence (whole entry): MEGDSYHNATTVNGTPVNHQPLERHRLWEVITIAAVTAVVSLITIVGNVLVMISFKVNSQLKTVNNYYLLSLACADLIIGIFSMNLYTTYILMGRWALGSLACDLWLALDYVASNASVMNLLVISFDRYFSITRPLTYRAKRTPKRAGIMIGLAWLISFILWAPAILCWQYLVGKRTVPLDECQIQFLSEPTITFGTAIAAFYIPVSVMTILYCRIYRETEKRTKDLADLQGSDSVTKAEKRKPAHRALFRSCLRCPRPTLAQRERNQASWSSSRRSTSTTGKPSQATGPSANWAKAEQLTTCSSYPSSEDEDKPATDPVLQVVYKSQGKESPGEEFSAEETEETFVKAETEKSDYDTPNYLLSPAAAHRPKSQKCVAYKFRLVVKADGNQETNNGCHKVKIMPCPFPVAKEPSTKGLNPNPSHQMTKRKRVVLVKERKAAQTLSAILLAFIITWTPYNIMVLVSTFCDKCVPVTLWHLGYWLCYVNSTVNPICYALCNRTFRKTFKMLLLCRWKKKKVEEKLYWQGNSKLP

Brain = assay: Fraction unbound in rat brain homogenate; format: ADME, tissue-based
Procedure, shortened: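 Binding was measured in rat brain homogenate and reported as % unbound fraction.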

Plasma [13] = assay: Fraction unbound in rat plasma; format: ADME, cell-free; procedure, shortened: as §1
[14] = biological target: T5, Muscarinic acetylcholine receptor M2 (Homo sapiens) (UniProt P08172); assay: Activity at human M2 receptor expressed in CHO cells coexpressing Gqi5 assessed as effect on acetylcholine induced calcium mobilization up to 30 uM incubated for 144 secs prior to acetylcholine addition by Fluo-4-AM staining; format: functional, cell-based
T5 sequence (whole entry): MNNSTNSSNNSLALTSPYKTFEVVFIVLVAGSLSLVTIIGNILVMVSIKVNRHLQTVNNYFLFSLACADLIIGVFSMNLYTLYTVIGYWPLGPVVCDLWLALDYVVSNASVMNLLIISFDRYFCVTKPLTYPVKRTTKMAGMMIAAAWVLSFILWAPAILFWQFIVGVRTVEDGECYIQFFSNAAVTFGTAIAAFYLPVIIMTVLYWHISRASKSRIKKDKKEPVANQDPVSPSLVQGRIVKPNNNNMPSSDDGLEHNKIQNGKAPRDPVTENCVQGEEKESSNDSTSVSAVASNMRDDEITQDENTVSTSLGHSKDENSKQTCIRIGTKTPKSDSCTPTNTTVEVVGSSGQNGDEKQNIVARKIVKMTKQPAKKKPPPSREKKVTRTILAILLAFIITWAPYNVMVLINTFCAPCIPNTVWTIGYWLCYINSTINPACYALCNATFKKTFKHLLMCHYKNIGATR
Procedure, shortened: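 Off-target mode: CHO-K1 lines stably expressing hM1, hM3 or hM5 (wild-type) or hM2 cotransfected with Gqi5, plated 15,000 cells/well, grown overnight at 37 °C. Fluo-4 AM loading 45 min at 37 °C in HBSS/20 mM HEPES/2.5 mM probenecid. Compound (up to 30 µM, 0.3% DMSO final) added 144 s before ACh. Calcium read kinetically at 37 °C.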

[15] = Half life in rat at 1 mg/kg, iv; format: ADME, organism-based; parameters: dose 1 mg/kg, route intravenous; conditions: in vivo
[16] = Drug uptake in rat hepatic portal vein at 10 mg/kg, po administered as single dose measured at 1 hr; format: ADME, organism-based; parameters: dose 10 mg/kg, route oral; conditions: read-out: Drug uptake; procedure, shortened: as §2
[17] = Volume of distribution at steady state in rat at 1 mg/kg, iv; format: ADME, organism-based; parameters: dose 1 mg/kg, route intravenous; conditions: in vivo, read-out: Vdss

Structure (SMILES): COc1ccc(C)c2sc(NC(=O)c3ccncc3)nc12
- EC50 [1]: 1290 nM
- clearance [2]: 11.5 mL/min/kg
- CLint scaled [3]: 48.5 mL/min/kg
- %max [4]: 65.2%
- Fu (Plasma [5]): 1%
- AUC [6]: 1440 ng·h/mL
- Activity [7]: inactive
- MRT [8]: 1.42 h
- concentration at 1 h [9]: 3090 ng/g
- concentration at 1 h [10]: 3740 ng/mL
- Activity [11]: inactive
- Activity [12]: inactive
- Fu (Brain): 0.9%
- Fu (Plasma [13]): 3.2%
- Activity [14]: inactive
- half-life [15]: 0.95 h
- concentration at 1 h [16]: 3070 ng/mL
- Vd [17]: 0.97 L/kg
